Measured values from ChEMBL document CHEMBL1121590, “Synthesis and enzymatic and inotropic activity of some new 8-substituted and 6,8-disubstituted derivatives of adenosine cyclic 3',5'-monophosphate” (J Med Chem, 1980).
Active and inactive are the calls of the source. The calls are words filed in the database; no cut-off is given here.

Columns and labels:
Phosphodiesterase 4 = Phosphodiesterase 4 (Homo sapiens, UniProt P27815+Q08499+Q07343+Q08493); conditions: Oryctolagus cuniculus; Kidney
Canis familiaris [1] = experiment: Inotropic change in blood pressure (systolic/diastolic mmHg) in anesthetized dog; 6/-19; type: functional, organism-based; conditions: Canis lupus familiaris; Artery
Method in brief: (§1)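 Adult mongrel dogs of either sex, induced with sodium methohexital and maintained on methoxyflurane, breathing spontaneously at 37 ± 1 °C. The right atrium was electrically paced, and the pacer was switched off periodically to obtain spontaneous rate. Dose was 3.1 mg/kg iv via the femoral vein. Catheter-tip transducers recorded aortic and LV pressure; LV dP/dt max indexed contractility. BP and rate were taken at the time of maximal % change in dP/dt max. 1–4 dogs were used per compound.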

Canis familiaris [2] = experiment: Change in heart rate (beats/min) in anesthetized dog; type: functional, Canis lupus familiaris
Method in brief: as §1

[3] = Inhibition of cAMP phosphodiesterase preparation from rabbit lung at a substrate concentration of 0.14 uM
Canis familiaris [4] = experiment: Evaluated for dP/dt max in anesthetized dogs; type: functional, Canis lupus familiaris
Method in brief: as §1

Canis familiaris [5] = experiment: Inotropic change in blood pressure (systolic/diastolic mmHg) in anesthetized dog; -4/-9; type: functional, organism-based; conditions: Canis lupus familiaris; Artery
Method in brief: as §1

Canis familiaris [6] = experiment: Inotropic change in blood pressure (systolic/diastolic mmHg) in anesthetized dog; 0/-6; type: functional, Canis lupus familiaris, Artery
Method in brief: as §1

Canis familiaris [7] = experiment: Inotropic change in blood pressure (systolic/diastolic mmHg) in anesthetized dog; 2/-5; type: functional, organism-based; conditions: Canis lupus familiaris; Artery
Method in brief: as §1

Canis familiaris [8] = experiment: Inotropic change in blood pressure (systolic/diastolic mmHg) in anesthetized dog; -8/-25; type: functional, organism-based; conditions: Canis lupus familiaris; Artery
Method in brief: as §1

Canis familiaris [9] = experiment: Inotropic change in blood pressure (systolic/diastolic mmHg) in anesthetized dog; -6/-22; type: functional, organism-based; conditions: Canis lupus familiaris; Artery
Method in brief: as §1

Structure (SMILES)	Hydrolysis (Phosphodiesterase 4)	Change (Canis familiaris [1])	Change (Canis familiaris [2]) [beats/min]	I50 [3] [µM]	Change (Canis familiaris [4]) [%]	Change (Canis familiaris [5])	Change (Canis familiaris [6]) [%]	Change (Canis familiaris [7])	Change (Canis familiaris [8])	Change (Canis familiaris [9])
CCCNc1ncnc2c1nc(SCc1ccccc1)n2[C@@H]1O[C@@H]2COP(=O)(O)O[C@H]2[C@H]1O	< 0.05	inactive	24	3.6	127					
CCN(CC)c1ncnc2c1nc(SCc1ccccc1)n2[C@@H]1O[C@@H]2COP(=O)(O)O[C@H]2[C@H]1O	< 0.05		5	3.6	45	inactive				
CNc1ncnc2c1nc(SCc1ccccc1)n2[C@@H]1O[C@@H]2COP(=O)(O)O[C@H]2[C@H]1O	< 0.05		0	120	71		0			
CCCCNc1ncnc2c1nc(SCc1ccccc1)n2[C@@H]1O[C@@H]2COP(=O)(O)O[C@H]2[C@H]1O	< 0.05		0	20	84			inactive		
CN(C)c1ncnc2c1nc(SCc1ccccc1)n2[C@@H]1O[C@@H]2COP(=O)(O)O[C@H]2[C@H]1O	< 0.05		15		61				inactive	
CCNc1ncnc2c1nc(SCc1ccccc1)n2[C@@H]1O[C@@H]2COP(=O)(O)O[C@H]2[C@H]1O	< 0.05		10	2.5	80					inactive
